pEC50: −log10 of the molar value. Activity calls are given as the source filed them. No cut-off for these calls is given here.
Key:
[1] = Binding affinity to human GFP-tagged NPC1L1 L1072T/L1168I mutant expressed in HEK293 cells assessed as localization to endoplasmic reticulum and plasma membrane after 24 hrs by fluorescence microscopic analysis; format: cell-based; settings: for pEC50: read-out: EC50
Method in brief: (§1)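 HEK293 cells stably expressing the GFP-tagged construct (G418 0.4 mg/mL) were seeded at 6,000 cells/well in DMEM with 1% FBS on poly-lysine-coated glass. On day 2 they were treated for 24 h, final DMSO 0.1%. Cells were fixed in 3.7% formaldehyde and imaged at ×100. Across 25 images, cells were scored ER 0 to PM 1 and averaged as % plasma membrane localization. EC50 was taken from this score.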

[2] = Binding affinity to human GFP-tagged NTD-deleted NPC1L1 L1072T/L1168I mutant expressed in HEK293 cells assessed as localization to plasma membrane after 24 hrs by fluorescence microscopic analysis; format: cell-based; method in brief: as §1
HEK293 [3] = test: Cytotoxicity against HEK293 cells transfected with human GFP-tagged NPC1L1 L1072T/L1168I mutant; format: cell-based
HEK293 [4] = test: Binding affinity to human GFP-tagged NPC1L1 L1072T/L1168I mutant expressed in HEK293 cells assessed as localization to endoplasmic reticulum and plasma membrane at 10 uM after 24 hrs by fluorescence microscopic analysis; format: cell-based
Method in brief: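 HEK293 cells stably expressing NPC1L1-GFP mutant from a CMV promoter, kept under G418 (0.4 mg/mL). Seeded at 6,000 cells/well on poly-lysine-coated glass in DMEM with 1% FBS. Dosed next day in 0.1% DMSO final for 24 h, then fixed in 3.7% formaldehyde and imaged at ×100. Each cell in 25 images scored ER 0 to PM 1; mean reported as % plasma membrane localization.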

[5] = biological target: T1, NPC intracellular cholesterol transporter 1 (Homo sapiens) (UniProt O15118); test: Binding affinity to NPC1 (unknown origin)
T1 sequence (whole entry): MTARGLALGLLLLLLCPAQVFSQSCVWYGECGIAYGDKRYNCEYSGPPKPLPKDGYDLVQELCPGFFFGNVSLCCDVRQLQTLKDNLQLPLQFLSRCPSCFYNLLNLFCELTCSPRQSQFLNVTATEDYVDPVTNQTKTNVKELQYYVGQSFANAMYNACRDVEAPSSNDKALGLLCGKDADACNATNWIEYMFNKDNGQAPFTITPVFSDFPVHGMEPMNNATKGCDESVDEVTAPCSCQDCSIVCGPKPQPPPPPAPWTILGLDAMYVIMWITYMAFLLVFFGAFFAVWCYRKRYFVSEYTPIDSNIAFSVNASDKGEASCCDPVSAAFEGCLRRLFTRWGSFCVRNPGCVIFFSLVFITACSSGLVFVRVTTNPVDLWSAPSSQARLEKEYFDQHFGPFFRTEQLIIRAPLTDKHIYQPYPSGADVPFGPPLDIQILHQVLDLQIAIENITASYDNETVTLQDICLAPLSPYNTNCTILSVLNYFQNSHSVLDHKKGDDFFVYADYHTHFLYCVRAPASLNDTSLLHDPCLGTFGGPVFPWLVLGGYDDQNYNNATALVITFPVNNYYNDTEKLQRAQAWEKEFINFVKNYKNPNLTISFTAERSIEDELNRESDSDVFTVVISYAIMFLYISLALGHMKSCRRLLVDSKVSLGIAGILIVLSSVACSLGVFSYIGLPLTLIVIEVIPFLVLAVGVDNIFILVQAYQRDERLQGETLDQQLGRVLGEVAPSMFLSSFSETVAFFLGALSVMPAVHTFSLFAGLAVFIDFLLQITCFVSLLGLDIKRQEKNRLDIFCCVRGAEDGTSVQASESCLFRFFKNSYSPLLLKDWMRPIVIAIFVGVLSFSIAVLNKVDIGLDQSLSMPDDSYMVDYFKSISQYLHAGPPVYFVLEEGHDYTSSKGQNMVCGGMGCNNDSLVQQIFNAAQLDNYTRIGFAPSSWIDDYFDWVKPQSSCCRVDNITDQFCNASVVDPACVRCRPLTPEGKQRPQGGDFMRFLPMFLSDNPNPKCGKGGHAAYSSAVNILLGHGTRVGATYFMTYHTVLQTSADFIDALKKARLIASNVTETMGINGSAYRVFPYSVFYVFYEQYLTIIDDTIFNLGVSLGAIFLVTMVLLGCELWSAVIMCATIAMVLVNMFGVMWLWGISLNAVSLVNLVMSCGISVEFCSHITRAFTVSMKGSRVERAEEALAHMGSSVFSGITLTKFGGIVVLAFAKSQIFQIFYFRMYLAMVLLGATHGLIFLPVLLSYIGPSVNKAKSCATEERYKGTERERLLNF

HEK293 [6] = test: Binding affinity to human GFP-tagged NPC1L1 L1072T/L1168I mutant expressed in HEK293 cells assessed as protein stabilization after 24 hrs by fluorescence assay; format: cell-based
Method in brief: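 Stable HEK293 lines were grown to 70% confluency in phenol red-free medium in 12-well plates and exposed to vehicle or compound for 24 h. Supernatant GFP fluorescence was read and normalized to BCA total protein, n = 3.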

| SMILES | pEC50 [1] | also measured |
| --- | --- | --- |
| CC(C)CCC[C@@H](C)[C@H]1CC[C@H]2[C@@H]3CC(=O)[C@H]4C[C@@H](O)CC[C@]4(C)[C@H]3CC[C@]12C [5alpha-CHOLESTAN-3beta-OL-6-ONE] | 5.55 | – |
| C[C@H](CCC(=O)N(C)C)[C@H]1CC[C@H]2[C@@H]3CC=C4C[C@@H](OC(=O)N5CCOCC5)CC[C@]4(C)[C@H]3CC[C@]12C | 5.64 | pEC50 [2]: 5.21 |
| CC(C)CCC[C@@H](C)[C@H]1CC[C@H]2[C@@H]3C[C@H](O)[C@H]4C[C@@H](OC(=O)N(CCO)CCO)CC[C@]4(C)[C@H]3CC[C@]12C | 5.96 | – |
| CCCCN(CCCC)C(=O)CC[C@@H](C)[C@H]1CC[C@H]2[C@@H]3CC=C4C[C@@H](O)CC[C@]4(C)[C@H]3CC[C@]12C | < 5.52 | – |
| CC(C)CCC[C@@H](C)[C@H]1CC[C@H]2[C@@H]3C[C@H](O)[C@H]4C[C@@H](O)CC[C@]4(C)[C@H]3CC[C@]12C | 5.07 | – |
| C[C@H](CCC(=O)N(C)C)[C@H]1CC[C@H]2[C@@H]3CC=C4C[C@@H](OC(=O)N5CCN(C)CC5)CC[C@]4(C)[C@H]3CC[C@]12C | 5.54 | pEC50 [2]: < 5.00 |
| CCCN(CCC)C(=O)O[C@H]1CC[C@@]2(C)C(=CC[C@H]3[C@@H]4CC[C@H]([C@H](C)CCC(=O)N(C)C)[C@@]4(C)CC[C@@H]32)C1 | 5.52 | pEC50 [2]: 5.10 |
| CCN(CC)C(=O)CC[C@@H](C)[C@H]1CC[C@H]2[C@@H]3CC=C4C[C@@H](O)CC[C@]4(C)[C@H]3CC[C@]12C | – | Activity (HEK293 [3]): Toxic |
| C[C@H](CCC(C)(C)O)[C@H]1CC[C@H]2[C@@H]3CC=C4C[C@@H](O)CC[C@]4(C)[C@H]3CC[C@]12C | < 5.00 | – |
| C[C@H](CCC(=O)N(C)C)[C@H]1CC[C@H]2[C@@H]3CC=C4C[C@@H](OC(N)=O)CC[C@]4(C)[C@H]3CC[C@]12C | 5.07 | pEC50 [2]: < 5.00 |
| CC(C)CCC[C@@H](C)[C@H]1CC[C@H]2[C@@H]3CC=C4C[C@@H](OC(=O)N(CCO)CCO)CC[C@]4(C)[C@H]3CC[C@]12C | – | EC50 [1]: Not Active |
| CC(C)CC[C@@H](O)[C@@H](C)[C@H]1CC[C@H]2[C@@H]3CC=C4C[C@@H](O)CC[C@]4(C)[C@H]3CC[C@]12C | – | Activity (HEK293 [4]): inactive |
| C[C@H](CCC(=O)N(C)C)[C@H]1CC[C@H]2[C@@H]3CC=C4C[C@@H](OC(=O)N(C)C)CC[C@]4(C)[C@H]3CC[C@]12C | 5.96 | pEC50 [2]: 5.33 |
| CC(C)CCC[C@@H](C)[C@H]1CC[C@H]2[C@@H]3[C@@H](O)C=C4C[C@@H](O)CC[C@]4(C)[C@H]3CC[C@]12C | 5.00 | – |
| CC(C)CCC[C@@H](C)[C@H]1CC[C@H]2[C@@H]3[C@@H](O)C=C4C[C@@H](OC(=O)N(CCO)CCO)CC[C@]4(C)[C@H]3CC[C@]12C | 5.70 | – |
| C[C@H](CCCO)[C@H]1CC[C@H]2[C@@H]3CC=C4C[C@@H](O)CC[C@]4(C)[C@H]3CC[C@]12C | – | EC50 [1]: Not Active |
| C[C@H](CCC(N)=O)[C@H]1CC[C@H]2[C@@H]3CC=C4C[C@@H](O)CC[C@]4(C)[C@H]3CC[C@]12C | < 5.00 | – |

| SMILES | pEC50 [1] | also measured |
| --- | --- | --- |
| C[C@H](CCCC(C)(C)O)[C@H]1CC[C@H]2[C@@H]3CC=C4C[C@@H](O)CC[C@]4(C)[C@H]3CC[C@]12C | 5.64 | Activity [5]: Active |
| CC(C)CCC[C@@H](C)[C@H]1CC[C@H]2[C@@H]3C(=O)C=C4C[C@@H](O)CC[C@]4(C)[C@H]3CC[C@]12C [7-OXOCHOLESTEROL] | 5.01 | – |
| CC(C)CCC[C@@H](C)[C@H]1CC[C@H]2[C@@H]3C[C@@H](O)[C@@]4(O)C[C@@H](OC(=O)N(CCO)CCO)CC[C@]4(C)[C@H]3CC[C@]12C | 5.09 | – |
| CC(C)CCC[C@@H](C)[C@H]1CC[C@H]2[C@@H]3CC=C4C[C@@H](O)CC[C@]4(C)[C@H]3CC[C@]12C | – | Activity (HEK293 [4]): inactive |
| C[C@]12CC[C@H](O)CC1=CC[C@@H]1[C@@H]2CC[C@]2(C)C(=O)CC[C@@H]12 | – | Activity (HEK293 [4]): inactive |
| CC(C)CCC[C@@H](C)[C@H]1CC[C@H]2[C@@H]3C[C@@H](O)[C@H]4C[C@@H](OC(=O)N(CCO)CCO)CC[C@]4(C)[C@H]3CC[C@]12C | 5.70 | – |
| CC(C)CCC[C@](C)(O)[C@H]1CC[C@H]2[C@@H]3CC=C4C[C@@H](O)CC[C@]4(C)[C@H]3CC[C@@]21C | – | Activity (HEK293 [4]): inactive |
| CC(C)CCC[C@@H](C)[C@H]1CC[C@H]2[C@@H]3C(=O)C=C4C[C@@H](OC(=O)N(CCO)CCO)CC[C@]4(C)[C@H]3CC[C@]12C | 5.42 | – |
| CC(C)CCC[C@@H](C)[C@H]1CC[C@H]2[C@@H]3CC=C4C[C@@H](O)CC[C@]4(CO)[C@H]3CC[C@]12C | – | Activity (HEK293 [6]): inactive; Activity (HEK293 [4]): inactive |
| CC(C)CCC[C@@H](C)[C@H]1CC[C@H]2[C@@H]3C[C@@H](O)[C@H]4C[C@@H](O)CC[C@]4(C)[C@H]3CC[C@]12C | 5.01 | – |
| CCN(CC)C(=O)O[C@H]1CC[C@@]2(C)C(=CC[C@H]3[C@@H]4CC[C@H]([C@H](C)CCC(=O)N(C)C)[C@@]4(C)CC[C@@H]32)C1 | 5.74 | pEC50 [2]: 5.38 |
| CC(C)CC[C@H](O)[C@@H](C)[C@H]1CC[C@H]2[C@@H]3CC=C4C[C@@H](O)CC[C@]4(C)[C@H]3CC[C@]12C | – | Activity [5]: Active; Activity (HEK293 [4]): inactive |
| CNC(=O)CC[C@@H](C)[C@H]1CC[C@H]2[C@@H]3CC=C4C[C@@H](O)CC[C@]4(C)[C@H]3CC[C@]12C | < 5.00 | – |
| C[C@H](CCC(=O)O)[C@H]1CC[C@H]2[C@@H]3CC=C4C[C@@H](O)CC[C@]4(C)[C@H]3CC[C@]12C | < 5.00 | – |
| CCCN(CCC)C(=O)CC[C@@H](C)[C@H]1CC[C@H]2[C@@H]3CC=C4C[C@@H](O)CC[C@]4(C)[C@H]3CC[C@]12C | – | Activity (HEK293 [3]): Toxic |
| CC(C)CCC[C@@H](C)[C@H]1CC[C@H]2[C@@H]3CC(=O)[C@H]4C[C@@H](OC(=O)N(CCO)CCO)CC[C@]4(C)[C@H]3CC[C@]12C | 5.42 | – |
| C[C@H](CCC(=O)N(C)C)[C@H]1CC[C@H]2[C@@H]3CC=C4C[C@@H](O)CC[C@]4(C)[C@H]3CC[C@]12C | 6.10 | – |
